Series [1] deals with Klebsiella pneumoniae. Description: Antimicrobial activity against Klebsiella pneumoniae 5979 expressing NDM1 assessed as inhibition of microbial growth incubated for 18 to 20 hrs by CLSI based method. It is filed as organism-based. In short, it runs like this: (§1)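 CLSI broth microdilution in MHBII. Compound tested alone in serial two-fold dilutions, 128–0.12 µg/mL. Inoculum was set to 0.5 McFarland and diluted to about 5×10^5 CFU per well. Plates incubated at 35 °C for 18–20 h. MIC read as the lowest concentration with no visible growth; an un-inoculated plate served as solubility control.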

Series [2] deals with Pseudomonas aeruginosa. Description: Antimicrobial activity against Pseudomonas aeruginosa 4698 expressing VIM2 assessed as inhibition of microbial growth incubated for 18 to 20 hrs by CLSI based method. It is filed as organism-based. In short, it runs like this: as §1
The test system of series [3] is Klebsiella pneumoniae. As to the kind of experiment: Antimicrobial activity against Klebsiella pneumoniae 4683 expressing KPC2 assessed as inhibition of microbial growth incubated for 18 to 20 hrs by CLSI based method. It is filed as organism-based. In short, it runs like this: as §1
The test system of series [4] is Escherichia coli. Description: Antimicrobial activity against Escherichia coli 5980 expressing NDM1 assessed as inhibition of microbial growth incubated for 18 to 20 hrs by CLSI based method. It is filed as organism-based. In short, it runs like this:
as §1

In series [5] the test system is Enterobacter cloacae. Description: Antimicrobial activity against Enterobacter cloacae 5981 expressing NDM1 assessed as inhibition of microbial growth incubated for 18 to 20 hrs by CLSI based method. It is filed as functional. In short, it runs like this:
as §1

Series [6] has as its system Escherichia coli. As to the kind of experiment: Inhibition of NDM-1 in Escherichia coli 5980 assessed as potentiation of imipenem-induced antimicrobial activity by measuring imipenem MIC incubated for 18 to 20 hrs by CLSI based method (reference value: 8 ug/ml). In short, it runs like this:
(§2)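 CLSI broth microdilution in MHBII. […] Inoculum about 5×10^5 CFU per well, incubated at 35 °C for 18–20 h. Imipenem MIC read as absence of visible growth.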

Series [7] is described as follows: Inhibition of N-terminal 6x-His/Sumo-tagged NDM-1 (29 to 270 residues) (unknown origin) expressed in Escherichia coli BL21 (DE3) assessed as reduction in nitrocefin hydrolysis by spectrophotometry. The arrangement: species or system Bacteria. Conditions: for pKi: read-out: Ki; call rule not given here. In short, it runs like this:
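Metallo-enzyme assay in 50 mM HEPES pH 7.2 with 50 µM zinc sulfate, 0.01% Triton X-100 and 20 µg/mL BSA, 37 °C. NDM-1 was construct 1 with the His/SUMO tag cleaved, at 2 nM; VIM-2 had its His tag TEV-cleaved, at 0.5 nM.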

The test system of series [8] is Enterobacter cloacae. As to the kind of experiment: Inhibition of NDM-1 in Enterobacter cloacae 5981 assessed as potentiation of imipenem-induced antimicrobial activity by measuring imipenem MIC incubated for 18 to 20 hrs by CLSI based method (reference value: 2 ug/ml). In short, it runs like this: as §2
Series [9] concerns the target Metallo-beta-lactamase type 2 (Klebsiella pneumoniae) (UniProt C7C422). Description: Inhibition of NDM-1 in Klebsiella pneumoniae 5979 assessed as potentiation of imipenem-induced antimicrobial activity by measuring imipenem MIC incubated for 18 to 20 hrs by CLSI based method (reference value: <[…] ug/ml).
The nature of series [10]: Inhibition of N-terminal 6x-His-tagged VIM-2 (unknown origin) expressed in Escherichia coli Rosetta 2 (DE3) assessed as reduction in nitrocefin hydrolysis by spectrophotometry. The arrangement: species or system Bacteria. In short, it runs like this: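 Metallo-enzyme assay in 50 mM HEPES pH 7.2 with 50 µM zinc sulfate, 0.01% Triton X-100 and 20 µg/mL BSA, 37 °C. NDM-1 was construct 1 with the His/SUMO tag cleaved, at 2 nM; VIM-2 had its His tag TEV-cleaved, at 0.5 nM. Nitrocefin hydrolysis read at 486 nm; IC50 from sigmoidal fit, Ki by Cheng-Prusoff; mostly duplicate.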

Series [11] can be described thus: Inhibition of N-terminal 6x-His-tagged Klebsiella pneumoniae KPC2 (25 to 293 residues) assessed as reduction in nitrocefin hydrolysis by spectrophotometry. In short, it runs like this:
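Purified recombinant KPC-2 at 1 nM in 100 mM Tris-HCl pH 7.0 with 0.01% Triton X-100, 37 °C, reaction started by enzyme. IC50 from sigmoidal fit; Ki by Cheng-Prusoff using the nitrocefin Km. Run in duplicate, or once or in triplicate for some compounds.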

Series [12] concerns Pseudomonas aeruginosa. As to the kind of experiment: Antimicrobial activity against Pseudomonas aeruginosa 4135 expressing KPC2 assessed as inhibition of microbial growth incubated for 18 to 20 hrs in presence of imipenem by CLSI based method. It is filed as functional.
Series [13] can be described thus: Kinetic solubility in pH 7.4 PBS. It is filed as physicochemical. To be noted: buffer.
Series [14] in a line: Apparent permeability from basolateral to apical side in MDCK-MDR1 cells. It is filed as ADME, cell-based, Canis lupus familiaris. To be noted: dog.
The subject of series [15] is Pseudomonas aeruginosa. Description: Inhibition of KPC2 in Pseudomonas aeruginosa 4135 assessed as potentiation of ceftazidime-induced antimicrobial activity by measuring ceftazidime MIC incubated for 18 to 20 hrs by CLSI based method (reference value: […] ug/ml).
Series [16] can be described thus: Half life in mouse liver microsomes. It is filed as ADME, Microsome. Background: Liver microsomes are a subcellular fraction often used to study metabolism.
Series [17] concerns Klebsiella pneumoniae. Description: Inhibition of KPC2 in Klebsiella pneumoniae C2 assessed as potentiation of imipenem-induced antimicrobial activity by measuring imipenem MIC incubated for 18 to 20 hrs by CLSI based method (reference value: 512 ug/ml).
The subject of series [18] is Pseudomonas aeruginosa. As to the kind of experiment: Inhibition of NDM1 in Pseudomonas aeruginosa 4129 assessed as potentiation of ceftazidime-induced antimicrobial activity by measuring ceftazidime MIC incubated for 18 to 20 hrs by CLSI based method (reference value: 128 ug/ml). In short, it runs like this:
(§3)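 CLSI broth microdilution in MHBII. Standardized inoculum was a 0.5 McFarland suspension diluted to about 5×10^5 CFU per well. Ceftazidime was tested over 64–0.006 µg/mL, with avibactam fixed at 4 µg/mL as the positive control.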

Series [19] concerns the target Beta-lactamase VIM-2 (Pseudomonas aeruginosa) (UniProt Q9K2N0). Description: Inhibition of VIM-2 in efflux positive Pseudomonas aeruginosa 4402 assessed as potentiation of ceftazidime-induced antimicrobial activity by measuring ceftazidime MIC incubated for 18 to 20 hrs by CLSI based method (reference value: 32 ug/ml). In short, it runs like this:
as §3

Series [20] deals with Pseudomonas aeruginosa. Description: Antimicrobial activity against Pseudomonas aeruginosa 4129 expressing NDM1 assessed as inhibition of microbial growth incubated for 18 to 20 hrs in presence of imipenem by CLSI based method. It is filed as functional.
A short description of series [21]: Permeability in MDCK-MDR1 cells assessed as drug recovery. To be noted: dog. It is filed as ADME, cell-based, Canis lupus familiaris.
Series [22] deals with Klebsiella pneumoniae. Description: Antimicrobial activity against Klebsiella pneumoniae C2 expressing KPC2 assessed as inhibition of microbial growth incubated for 18 to 20 hrs in presence of imipenem by CLSI based method. It is filed as functional.
A short description of series [23]: Intrinsic clearance in mouse liver microsomes. It is filed as ADME, Microsome.
The subject of series [24] is Pseudomonas aeruginosa. Description: Antimicrobial activity against efflux positive Pseudomonas aeruginosa 4402 expressing VIM2 assessed as inhibition of microbial growth incubated for 18 to 20 hrs in presence of imipenem by CLSI based method. It is filed as functional.
Series [25] deals with Beta-lactamase VIM-2 (Pseudomonas aeruginosa) (UniProt Q9K2N0). Description: Inhibition of VIM-2 in Pseudomonas aeruginosa 4882 assessed as potentiation of imipenem-induced antimicrobial activity by measuring imipenem MIC incubated for 18 to 20 hrs by CLSI based method (reference value: 32 ug/ml).
The subject of series [26] is Pseudomonas aeruginosa. Description: Inhibition of NDM1 in efflux positive Pseudomonas aeruginosa 4177 assessed as potentiation of ceftazidime-induced antimicrobial activity by measuring ceftazidime MIC incubated for 18 to 20 hrs by CLSI based method (reference value: 128 ug/ml). In short, it runs like this:
as §3

Series [27] is described as follows: Cytotoxicity in HEK293T cells assessed as cell recovery rate at 100 ug/ml incubated for 48 hrs by MTT assay relative to control. It is filed as cell-based, HEK-293T. To be noted: human, read-out: Activity. In short, it runs like this: (§4)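 HEK293T cells grown in DMEM with 10% FBS and 1% penicillin/streptomycin. Compounds in DMSO were tested at 200–3.125 µg/mL, two-fold dilutions, for 48 h at 37 °C, 5% CO2. Viability by MTT, read at OD 570 nm; percent recovery calculated against solvent-only controls.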
A general note: Formazan colour is commonly taken as a measure of viable cells.

The subject of series [28] is Pseudomonas aeruginosa. Description: Antimicrobial activity against efflux positive Pseudomonas aeruginosa 4177 expressing NDM1 assessed as inhibition of microbial growth incubated for 18 to 20 hrs in presence of imipenem by CLSI based method. It is filed as functional.
Series [29] in a line: Cytotoxicity in HEK293T cells assessed as cell recovery rate at 200 ug/ml incubated for 48 hrs by MTT assay relative to control. It is filed as cell-based, HEK-293T. Conditions: human, read-out: Activity. In short, it runs like this:
as §4

Series [30] deals with Pseudomonas aeruginosa. Description: Antimicrobial activity against Pseudomonas aeruginosa 4882 expressing VIM2 assessed as inhibition of microbial growth incubated for 18 to 20 hrs in presence of imipenem by CLSI based method. It is filed as functional.
A short description of series [31]: Apparent permeability from apical to basolateral side in MDCK-MDR1 cells. It is filed as ADME, cell-based, Canis lupus familiaris. Conditions: dog.

pKi: −log10 of the molar value. Where only a bound is given, the exact number is not on record here.

Metallo-beta-lactamase type 2 (Klebsiella pneumoniae), sequence (C7C422 whole entry): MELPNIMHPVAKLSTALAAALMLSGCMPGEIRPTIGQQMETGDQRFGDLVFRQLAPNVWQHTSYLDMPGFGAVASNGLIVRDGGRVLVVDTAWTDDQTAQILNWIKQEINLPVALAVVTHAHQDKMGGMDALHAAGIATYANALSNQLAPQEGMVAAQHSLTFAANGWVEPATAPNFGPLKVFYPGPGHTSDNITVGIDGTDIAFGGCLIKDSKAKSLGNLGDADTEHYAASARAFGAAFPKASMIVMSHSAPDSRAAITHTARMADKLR

Broadly, the pKi is the negative decadic logarithm of the Ki, by convention in mol/L. For `Cc1cc(Br)c2c(CP(=O)(O)O)cc(=O)oc2c1`, the MIC with Klebsiella pneumoniae [1] was > 128 µg/mL; in the series on Pseudomonas aeruginosa [2], > 128 µg/mL; with Klebsiella pneumoniae [3], > 128 µg/mL; in the series with Escherichia coli [4], > 128 µg/mL; with Enterobacter cloacae [5], > 128 µg/mL; in the series on Escherichia coli [6] it was 2 µg/mL. Moreover, the results for the MIC (in the series on Enterobacter cloacae [8]; in [9]) were 2 µg/mL and 32 µg/mL, respectively. Besides, the pKi in series [7] was 4.47; in series [10], 5.92.
Turning to `Cc1cc(F)c2c(CP(=O)(O)O)cc(=O)oc2c1`, the pKi is 5.07 in [11], 3.64 in series [7] and 5.48 in [10].
Regarding `O=c1cc(CP(=O)(O)O)c2c(F)cc(F)cc2o1`, the Ki entry in series [7] is reported as “Not Active”. Also, the pKi in [10] is 5.48.
For the molecule `Cc1cc(C)c2c(CP(=O)(O)O)cc(=O)oc2c1`, the results for the pKi in [7] and in [10] were 4.47 and 6.09, respectively.
The Papp is the rate of passage across a membrane or cell layer, normalised by area and donor concentration. `O=c1cc(CP(=O)(O)O)c2c(Br)cc(Br)cc2[nH]1`: the MIC with Pseudomonas aeruginosa [12] was 128 µg/mL; with Pseudomonas aeruginosa [15] it was 2 µg/mL; with Klebsiella pneumoniae [17], 4 to 16 µg/mL; with Pseudomonas aeruginosa [18], 8 µg/mL; in series [19], 4 µg/mL; in the series on Pseudomonas aeruginosa [20], 128 µg/mL. Besides, the MIC was 16 to 128 µg/mL with Klebsiella pneumoniae [22]; 128 µg/mL with Pseudomonas aeruginosa [24]; 2 µg/mL in [25]; 32 µg/mL in the series on Pseudomonas aeruginosa [26]; 128 µg/mL with Pseudomonas aeruginosa [28]; 128 µg/mL in the series on Pseudomonas aeruginosa [30]. This molecule also yielded a Kinetic_solubility in series [13] of 241 µM. Also, the apparent permeability coefficient (Papp) in [14] is < 0.2 ×10⁻⁶ cm/s; in series [31] it was < 0.7 ×10⁻⁶ cm/s. Besides, in series [16], the t1/2 was > 2 h. Moreover, the negative-log Ki (pKi) in series [11] is 7.70; in series [7], 4.50; in [10], 6.50. For the same molecule, the Drug recovery in series [21] was found to be 91%. Further, in [23], the CLH was < 11.6 µL/min/mg. The viability at 48 h, 100 ug/ml in series [27] came out at 88%. Moreover, the viability at 48 h, 200 ug/ml in series [29] worked out at 70%.
For `Cc1cc2oc(=O)cc(CP(=O)(O)O)c2cc1C`, the negative-log Ki (pKi) is 4.35 in series [7] and 5.68 in series [10].
Consider `CC(C)NCC(O)COc1cccc2ccccc12` (stereo not given) [PROPRANOLOL], for which, in series [21], the Drug recovery came out at 97%.
With `Cn1c(=O)cc(CP(=O)(O)O)c2ccccc21`, the pKi in series [7] was 4.09; in series [10] it was 5.12.

These data come from ChEMBL document CHEMBL4321808, “Heteroaryl Phosphonates as Noncovalent Inhibitors of Both Serine- and Metallocarbapenemases” (J Med Chem, 2019).
